Experimental data: ChEMBL document CHEMBL1125740, “Heterocyclic quinones. 17. A new in vivo active antineoplastic drug: 6,7-bis(1-aziridinyl)-4-[[3-(N,N-dimethylamino)propyl]amino]-5,8- quinazolinedione” (J Med Chem, 1991)
Several values for one entry are separate records, joined by “and”; a condition that tells them apart may be missing. Identical values can stand only once.

What was measured:
B16 [1] = test: Compound was evaluated in vivo for antitumor activity against B16 melanoma after injecting the compound intravenously for median tumor burden; type: functional, Mus musculus
How it was run: (§1)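 30-60 mg tumor fragments implanted sc by trocar on day 0 into C57Bl/6-derived hosts (B16) or C3H/He-derived hosts (16/C). Drug given iv on days 6, 9 and 13 (B16) or 6, 9 and 12 (16/C), 10 mice per group. Tumors measured by caliper. T/C % taken from median tumor burden of treated vs control groups on day 15 (B16) or day 14 (16/C). Body weight change per mouse recorded at nadir.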

B16 [2] = test: Compound was evaluated in vivo for antitumor activity against B16 melanoma 2 after injecting the compound intravenously median tumor burden; type: functional, Mus musculus
B16 [3] = test: Compound was evaluated in vivo for antitumor activity against B16 melanoma 1 after injecting the compound intravenously for percent T/C (value in parentheses indicates the day of evaluation); type: functional, Mus musculus
B16 [4] = test: Compound was evaluated in vivo for antitumor activity against […] B16 melanoma 2 after injecting the compound intravenously for optimal dose; type: functional, Mus musculus
[5] = Compound was evaluated in vivo for antitumor activity against Glasgow osteogenic sarcoma after injecting the compound intravenously for toxicity related death.; type: functional, Mus musculus
How it was run: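 Glasgow osteogenic sarcoma in C57Bl/6-derived hosts: 30-60 mg fragments implanted sc by trocar on day 0. Drug given iv on days 3, 6 and 9, 7 mice per group. Tumors measured by caliper. Median tumor burden recorded on day 10. Body weight change per mouse recorded at nadir. Toxicity-related deaths counted.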

M5076 = test: Compound was evaluated in vivo for antitumor activity against M5076 after injecting the compound intravenously for percent T/C; type: functional, Mus musculus
L1210 [6] = test: Compound was evaluated in vivo for antitumor activity after intraperitoneal administration against L1210(935) for total dose at an optimal dose of 0.4 mg/kg/injection at 1-4 day schedule.; type: functional, Mus musculus
How it was run: (§2)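 L1210 leukemia, maintained in DBA/2 mice, was given ip as 10⁵ cells on day 0 to F1 hybrid or strain-of-origin mice over 18 g, in groups of 8. Dosing was ip from day 1, and mortality was checked daily. Median day of death counts dying mice only. %ILS = 100×(treated − control median day of death)/control median. Tumor-free survivors were counted on day 60. Weight change is g/mouse at nadir.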

L1210 [7] = test: Compound was evaluated in vivo for antitumor activity after intraperitoneal administration against L1210(935) for mortality range at an optimal dose of 0.25 mg/kg/injection at 1,4,7,11day schedule.; type: functional, Mus musculus; how it was run: as §2
L1210 [8] = test: Compound was evaluated in vivo for antitumor activity after intraperitoneal administration against L1210(935) for mortality range at an optimal dose of 0.2 mg/kg/injection at 1-4 day schedule.; type: functional, Mus musculus; how it was run: as §2
L1210 [9] = test: Compound was evaluated in vivo for antitumor activity after intraperitoneal administration against L1210(935) for mortality range at an optimal dose of 0.4 mg/kg/injection at 1-4 day schedule.; type: functional, Mus musculus; how it was run: as §2
L1210 [10] = test: Compound was evaluated in vivo for antitumor activity after intraperitoneal administration against L1210(935)for change in body weight at an optimal dose of 0.25 mg/kg/injection at 1,4,7,11day schedule.; type: functional, Mus musculus; how it was run: as §2
L1210 [11] = test: Compound was evaluated in vivo for antitumor activity after intraperitoneal administration against L1210(935) for median day of death at an optimal dose of 0.5 mg/kg/injection at 1,4,7,11day schedule.; type: functional, Mus musculus; how it was run: as §2
L1210 [12] = test: Compound was evaluated in vivo for antitumor activity after intraperitoneal administration against L1210(935) for mortality range at an optimal dose of 0.1 mg/kg/injection at 1-4 day schedule.; type: functional, Mus musculus; how it was run: as §2
L1210 [13] = test: Compound was evaluated in vivo for antitumor activity after intraperitoneal administration against L1210(935)for % increase in life span at an optimal dose of 0.25 mg/kg/injection at 1,4,7,11day schedule.; type: functional; conditions: Mus musculus, L1210, ip; how it was run: as §2
L1210 [14] = test: Compound was evaluated in vivo for antitumor activity after intraperitoneal administration against L1210(935)for % increase in life span at an optimal dose of 0.2 mg/kg/injection at 1-4 day schedule.; type: functional; conditions: Mus musculus, L1210, ip; how it was run: as §2
[15] = Compound was evaluated in vivo for antitumor activity against Lewis Lung cercinoma after injecting the compound intravenously for percent T/C (value in parentheses indicates the day of evaluation); type: functional, Mus musculus
P388 [16] = test: Compound was evaluated in vivo for antitumor activity after intraperitoneal administration against P388 (1313) for mortality range at an optimal dose of 1 mg/kg/injection; type: functional, Mus musculus
P388 [17] = test: Compound was evaluated in vivo for antitumor activity after intraperitoneal administration against P388 (1313) for total dose at an optimal dose of 0.4 mg/kg/injection; type: functional, Mus musculus
P388 [18] = test: Compound was evaluated in vivo for antitumor activity after intraperitoneal administration against P388/L-PAM(14) for median day of death at an optimal dose of 0.2 mg/kg/injection at 1,2,3,4 day schedule.; type: functional, Mus musculus
P388 [19] = test: Compound was evaluated in vivo for antitumor activity after intraperitoneal administration against P388/L-PAM(14) for median day of death at an optimal dose of 0.4 mg/kg/injection at 1,2,3,4 day schedule.; type: functional, Mus musculus
P388 [20] = test: Compound was evaluated in vivo for antitumor activity after intraperitoneal administration against P388/L-PAM(14) for median day of death at an optimal dose of 1 mg/kg/injection; type: functional, Mus musculus
P388 [21] = test: Compound was evaluated in vivo for antitumor activity after intraperitoneal administration against P388/L-PAM(12) for tumor free survivors at an optimal dose of 0.75 mg/kg/injection; type: functional, Mus musculus
P388 [22] = test: Compound was evaluated in vivo for antitumor activity after intraperitoneal administration against P388/L-PAM(14) for change in body weight at an optimal dose of 0.5 mg/kg/injection at 1,4,7,11 day schedule.; type: functional, Mus musculus
P388 [23] = test: Compound was evaluated in vivo for antitumor activity after intraperitoneal administration against P388/L-PAM(14) for % increase in life span at an optimal dose of 0.125 mg/kg/injection at 1,4,7,11 day schedule.; type: functional; conditions: Mus musculus, P388, ip
P388 [24] = test: Compound was evaluated in vivo for antitumor activity after intraperitoneal administration against P388 (1313) for tumor free survivors at an optimal dose of 0.2 mg/kg/injection; type: functional, Mus musculus
P388 [25] = test: Compound was evaluated in vivo for antitumor activity after intraperitoneal administration against P388 (1313) for total dose at an optimal dose of 1 mg/kg/injection; type: functional, Mus musculus
P388 [26] = test: Compound was evaluated in vivo for antitumor activity after intraperitoneal administration against P388 (1313) for median day of death at an optimal dose of 0.2 mg/kg/injection; type: functional, Mus musculus
P388 [27] = test: Compound was evaluated in vivo for antitumor activity after intraperitoneal administration against P388 (1313) for median day of death at an optimal dose of 0.5 mg/kg/injection; type: functional, Mus musculus
[28] = Compound was evaluated in vivo for antitumor activity against colon adenocarcinoma 38 after injecting the compound intravenously for percent T/C (value in parentheses indicates the day of evaluation); type: functional, Mus musculus
[29] = Compound was evaluated in vivo for antitumor activity against mammary adenocarcinoma 16/C after injecting the compound intravenously for percent T/C; type: functional, Mus musculus; how it was run: as §1

CN(C)CCCNc1ncnc2c1C(=O)C(N1CC1)=C(N1CC1)C2=O
Tumor burden (B16 [1]): 2002 mg and 3807 mg | Tumor burden (B16 [2]): 27 mg | T/C (B16 [3]): 76% | Optimal dose (B16 [4]): 0.2 mg/kg | Toxicity [5]: 0 | T/C (M5076): 58% | Total dose (L1210 [6]): 1.6 mg/kg | Mortality (L1210 [7]): 14 days | Mortality (L1210 [8]): 14 days | Mortality (L1210 [9]): 20 days | Change in body weight (L1210 [10]): 1.6 g mouse-1 | Median day of death (L1210 [11]): 14 | Mortality (L1210 [12]): 14 days | ILS at 0.25 mg/kg (L1210 [13]): 18% | ILS at 0.2 mg/kg (L1210 [14]): 27% | T/C [15]: 81% | Mortality (P388 [16]): 24 days | Optimal dose (P388 [17]): 1.6 mg/kg | Median day of death (P388 [18]): 19 | Median day of death (P388 [19]): 20 | Median day of death (P388 [20]): 19 | Survivors (P388 [21]): 0 | Change in body weight (P388 [22]): 0.7 g mouse-1 | ILS at 0.125 mg/kg (P388 [23]): 10% | Survivors (P388 [24]): 0 | Optimal dose (P388 [25]): 1 mg/kg | Median day of death (P388 [26]): 19.5 | Median day of death (P388 [27]): 25 | T/C [28]: 102% | T/C [29]: 48% and 68%
